The values that follow come from ChEMBL document CHEMBL3853327 (J Med Chem, 2016).

The subject of data set [1] is Human immunodeficiency virus 1. Description: Antiviral activity against wild type HIV1 3B harboring reverse transcriptase infected in human MT4 cells assessed as protection against virus induced cytotoxicity after 5 days by MTT assay. Type of data set: functional, cell-based. Conditions: Human immunodeficiency virus 1, 3B, MT4, 120 h. An outline of the steps: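 MTT cytopathicity assay in MT-4 cells (6 × 10^5 cells/mL). Compounds serially diluted 5-fold in triplicate wells, run in parallel on infected and mock-infected cells. Virus added at 100−300 CCID50 per well. Viability read spectrophotometrically at 540 and 690 nm after 5 days, using the median OD of three wells.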

Data set [2] is described as follows: MRT (0 to infinity) in Sprague-Dawley rat plasma at 8 mg/kg administered through oral gavage measured at 5 mins to 24 hrs post dosing by LC/MS analysis. Format: ADME, organism-based. An outline of the steps: (§1)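 Male Sprague-Dawley rats, ten randomly split into two groups (n = 5), single gavage dose of 8 or 16 mg·kg−1 in PEG 400/normal saline (70/30, V/V). Jugular sinus blood into heparinized tubes at 5 min to 24 h; plasma separated at 2200g for 8 min, stored −20 °C. Methanol precipitation with internal standard, LC-MS quantitation against plasma standard curves. Parameters reported as mean ± SD.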

The test system of data set [3] is Human immunodeficiency virus 1. Description: Antiviral activity against HIV1 3B harboring reverse transcriptase F227L/V106A double mutant infected in human MT4 cells assessed as protection against virus induced cytotoxicity after 5 days by MTT assay. Format: functional, cell-based. Conditions: Human immunodeficiency virus 1, 3B, MT4, 120 h. Put shortly: (§2)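 MTT cytopathicity assay in MT-4 cells (6 × 10^5 cells/mL). Compounds serially diluted 5-fold in triplicate wells, run in parallel on infected and mock-infected cells. Virus added at 100−300 CCID50 per well. Viability read spectrophotometrically at 540 and 690 nm after 5 days, using the median OD of three wells. EC50 is the concentration giving 50% protection from viral cytopathogenicity.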

A short description of data set [4]: MRT (0 to t) in Sprague-Dawley rat plasma at 16 mg/kg administered through oral gavage measured at 5 mins to 24 hrs post dosing by LC/MS analysis. Type of data set: ADME, organism-based. Put shortly: as §1
Data set [5] relates to Human immunodeficiency virus 1. In words: Antiviral activity against HIV1 3B harboring reverse transcriptase K103N mutant infected in human MT4 cells assessed as protection against virus induced cytotoxicity after 5 days by MTT assay. Format: functional, cell-based. Conditions: Human immunodeficiency virus 1, 3B, MT4, 120 h. An outline of the steps:
as §2

A short description of data set [6]: AUC (0 to t) in Sprague-Dawley rat plasma at 8 mg/kg administered through oral gavage measured at 5 mins to 24 hrs post dosing by LC/MS analysis. Also on record: dose 8 mg/kg, time 0.083-24 hr, route oral. Format: ADME, organism-based. An outline of the steps:
as §1

Data set [7] in a line: Cmax in Sprague-Dawley rat plasma at 8 mg/kg administered through oral gavage measured at 5 mins to 24 hrs post dosing by LC/MS analysis. Type of data set: ADME, organism-based. Set-up: dose 8 mg/kg, route oral. Conditions: in vivo. Put shortly:
as §1

Data set [8] has as its system Human immunodeficiency virus 1. Description: Potency index, ratio of ETV EC50 to compound EC50 for HIV1 3B harboring reverse transcriptase Y181C mutant infected in human MT4 cells. Type of data set: functional.
A short description of data set [9]: AUC (0 to t) in Sprague-Dawley rat plasma at 16 mg/kg administered through oral gavage measured at 5 mins to 24 hrs post dosing by LC/MS analysis. Type of data set: ADME, organism-based. Set-up: time lower 0.083 hr, dose 16 mg/kg, time upper 24 hr, route oral. An outline of the steps: as §1
The nature of data set [10]: AUC (0 to infinity) in Sprague-Dawley rat plasma at 8 mg/kg administered through oral gavage measured at 5 mins to 24 hrs post dosing by LC/MS analysis. Conditions: in vivo. Also on record: dose 8 mg/kg, route oral, time infinity. Format: ADME, organism-based. An outline of the steps:
as §1

Structures are written as SMILES. pEC50: −log10 of the molar value.

Turning to `Cc1cc(C#N)cc(C)c1Oc1nc(NC2CCN(Cc3ccc(S(N)(=O)=O)cc3)CC2)nc2ccsc12`, the pEC50 in data set [1] was 8.85; in data set [3] it was 8.38; in [5], 8.54. The MRT inf in data set [2] was determined as 3.84 h. The same compound yielded an MRT last in data set [4] of 3.25 h. For the same compound, the AUC(0-t) in [6] stood at 1680 ng·h/mL; in data set [9] it was 1670 ng·h/mL. Moreover, the concentration in data set [7] peaked (Cmax) at 415 ng/mL. Besides, the “Ratio EC50” value in [8] is recorded as 5. For the same compound, the AUC in data set [10] is 1720.9 ng·h/mL.
